Measurements gathered from unrelated publications.
Protocols differ between the studies behind these lines.
Target: Maternal embryonic leucine zipper kinase (MELK, Homo sapiens, UniProt Q14680)

CO[C@@H]1[C@H](N(C)C(=O)c2ccccc2)C[C@H]2O[C@]1(C)n1c3ccccc3c3c4c(c5c6ccccc6n2c5c31)C(=O)NC4
inhibition (enzyme activity; inhibitor; 1 µM): 60%

C[C@H]1CC[C@H](n2c3cnccc3c3cnc(Nc4ccc5c(n4)CCN(C(=O)CO)C5)nc32)CC1
remaining signal (cell-free assay; 1 µM): 24%

COc1ccc2oc(-c3ccc4nc(N)oc4c3)c/c(=N\c3ccccc3NC(=O)CCN)c2c1
remaining binding (binding; 1 µM): 99%

CCCCC(=O)Nc1ccc(-c2ccc3ncn(CCC)c(=O)c3c2)cn1
remaining binding (binding; competition with immobilised ligand; 0.5 µM): 86%

C#Cc1cc(-c2cc(Nc3nc(N[C@@H](C)c4ccc(F)cn4)ncc3Cl)n[nH]2)ccc1C=O
inhibition (enzyme activity; inhibitor; 0.2 µM): 34.3%

CC#CC(=O)N1CCC[C@H]1c1nc(-c2ccc(C(=O)Nc3ccccn3)cc2)c2c(N)nccn12
inhibition (enzyme activity; inhibitor; 1 µM): 41%

CN1CCN(C(=O)c2ccc(NC(=O)Nc3ccc(N(C)c4ccnc(Nc5ccc(CS(C)(=O)=O)cc5)n4)cc3)cc2)CC1
remaining binding (binding; 1 µM): 81%

C1=C/COCc2cc(ccc2OCCN2CCCC2)Nc2nccc(n2)-c2cccc(c2)COC/1
remaining binding (binding; 0.1 µM): 84%
